Reference: ChEMBL document CHEMBL1817588, “Design and synthesis of 1,3-biarylsulfanyl derivatives as new anti-breast cancer agents” (Bioorg Med Chem, 2011)
pIC50: −log10 of the molar value. The source made the active and inactive calls. No cut-off for these calls is given here.

Columns and labels:
Ishikawa [1] = assay: Antiproliferative activity against human Ishikawa cells expressing estrogen receptor at 50 uM after 48 hrs by MTT assay; format: functional, cell-based
MCF7 [2] = assay: Antiproliferative activity against human MCF7 cells expressing estrogen receptor after 48 hrs by MTT assay; format: functional, cell-based; conditions: MCF7, 48 h
How it was run: (§1)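 Cells seeded at 1×10^4/well in DMEM with 10% FBS for 24 h at 37 °C, then exposed to compounds for 48 h. MTT (5 mg/mL) added for 4 h. Formazan dissolved in DMSO and absorbance read at 540 nm. Routine culture used DMEM with 10% FBS, 5% CO2, reduced to 2% FBS for growth inhibition.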

MDA-MB-231 [3] = assay: Antiproliferative activity against estrogen receptor-deficient human MDA-MB-231 cells […] at 50 uM after 48 hrs by MTT assay; format: functional, cell-based
MCF7 [4] = assay: Antiproliferative activity against human MCF7 cells expressing estrogen receptor at 50 uM after 48 hrs by MTT assay; format: functional, cell-based
Ishikawa [5] = assay: Antiproliferative activity against human Ishikawa cells expressing estrogen receptor after 48 hrs by MTT assay; format: functional, cell-based; how it was run: as §1
MDA-MB-231 [6] = assay: Antiproliferative activity against estrogen receptor-deficient human MDA-MB-231 cells […] after 48 hrs by MTT assay; format: functional, cell-based; conditions: MDA-MB-231, 48 h; how it was run: as §1
Rattus norvegicus [7] = species: Rattus norvegicus; assay: Displacement of [3H]-estradiol from estrogen receptor in rat uteri after 18 hrs by scintillation counting relative to 17beta-estradiol
How it was run: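 Cytosol from uteri of immature 20–21-day-old rats, in TEA buffer pH 7.4 (10 mM Tris, 1.5 mM EDTA, 0.02% azide). Incubated in triplicate with fixed 3H-estradiol ± competitor (DMF ≤5% final) for 18 h at 4 °C. Free ligand removed with dextran-coated charcoal (15 min, 800g 10 min), then supernatant counted. RBA taken at 50% inhibition from the bound-versus-log concentration plot.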

Rattus norvegicus [8] = assay: Antiestrogenic activity in Sprague-Dawley rat assessed as inhibition of uterine weight gain administered as po daily once for 3 days relative to 17alpha-ethynylestradiol; format: functional
How it was run: (§2)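 Immature female Sprague-Dawley rats given oral dosing once daily for 3 days on days 28–30 of age. Antiestrogenic arm co-dosed ethynylestradiol 0.02 mg/kg in 10% ethanol-water. Autopsy 24 h after last dose (day 31). Uterus excised, blotted and weighed, with vaginal opening and cornification also scored. Inhibition computed as (E − T)×100/E versus ethynylestradiol alone. Estrogenic gain expressed as percent increase over vehicle control.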

Rattus norvegicus [9] = assay: Estrogenic activity in Sprague-Dawley rat assessed as increase in uterine weight administered as po daily once for 3 days relative to control; format: functional; design: concentration or dose not given beside the values; how it was run: as §2
Bone [10] = assay: Antiosteoporotic activity in Sprague-Dawley rat [45Ca] pre-labeled bone assessed as inhibition of PTH-induced bone resorption after 96 hrs relative to control
Bone [11] = assay: Antiosteoporotic activity in Sprague-Dawley rat [45Ca] pre-labeled bone assessed as inhibition of PTH-induced bone resorption after 96 hrs
HEK293 = assay: Antiproliferative activity against human HEK293 cells after 48 hrs by MTT assay; format: cell-based; conditions: HEK293, 48 h; how it was run: as §1

| pIC50 (MCF7 [2]) | pIC50 (MDA-MB-231 [6]) | SMILES | Activity (Ishikawa [1]) | Activity (MDA-MB-231 [3]) | Activity (MCF7 [4]) | pIC50 (Ishikawa [5]) | also measured |
| --- | --- | --- | --- | --- | --- | --- | --- |
| 4.57 | – | CCSC(CC(=O)c1ccc(OC)cc1)c1ccc(OC)cc1 (stereo not given) | inactive | inactive | – | – | – |
| – | – | CCSC(CC(=O)c1ccccc1)c1ccc(O)cc1 (stereo not given) | inactive | inactive | inactive | – | – |
| 4.60 | 4.44 | Cc1ccc(C(CC(=O)c2cccc(Cl)c2)Sc2ccccc2)cc1 (stereo not given) | – | – | – | 4.55 | – |
| – | – | COc1ccc(C(CC(=O)c2ccc(Cl)cc2)Sc2ccccc2)cc1 (stereo not given) | – | inactive | inactive | 4.60 | – |
| 4.54 | 4.49 | O=C(CC(Sc1ccccc1)c1ccccc1)c1cccc(Cl)c1 (stereo not given) | – | – | – | 4.54 | – |
| 4.90 | – | CC/C(=C(\c1ccccc1)c1ccc(OCCN(C)C)cc1)c1ccccc1 [TAMOXIFEN] | – | – | – | 4.65 | RBA (Rattus norvegicus [7]): 2.2%; inhibition (INH) (Rattus norvegicus [8]): 49%; Activity (Rattus norvegicus [9]): 155% |
| 4.54 | 4.39 | COc1ccc(C(=O)CC(Sc2ccccc2)c2ccccc2)cc1 (stereo not given) | inactive | – | – | – | – |
| 4.52 | 4.32 | O=C(CC(Sc1ccccc1)c1ccccc1)c1ccc2ccccc2c1 (stereo not given) | – | – | – | 4.59 | – |
| 4.62 | 4.42 | O=C(CC(Sc1ccccc1)c1ccccc1)c1ccc(O)cc1 (stereo not given) | inactive | – | – | – | – |
| – | – | O=C(c1ccc(OCCN2CCCCC2)cc1)c1c(-c2ccc(O)cc2)sc2cc(O)ccc12 [RALOXIFENE] | – | – | – | – | inhibition (INH) (Bone [10]): 38%; T/C (Bone [11]): 0.62 |
| – | – | Cc1ccc(SC(CC(=O)c2ccccc2)c2ccccc2)cc1 (stereo not given) | inactive | inactive | inactive | – | – |
| 4.62 | – | CCSC(CC(=O)c1ccccc1)c1ccc(OC)cc1 (stereo not given) | inactive | inactive | – | – | – |
| 4.60 | 4.46 | Cc1cccc(SC(CC(=O)c2ccccc2)c2ccc(O)cc2)c1 (stereo not given) | – | – | – | 4.66 | – |
| 4.60 | – | CSC(CC(=O)c1ccccc1)c1ccccc1 (stereo not given) | – | inactive | – | 4.60 | – |
| 4.72 | 4.48 | O=C(CC(Sc1ccccc1)c1ccc(O)cc1)c1ccccc1 (stereo not given) | inactive | – | – | – | pIC50 (HEK293): 4.50 |
| 4.64 | 4.35 | COc1ccc(C(CC(=O)c2ccccc2)Sc2ccc(C)cc2)cc1 (stereo not given) | – | – | – | 4.77 | – |
| – | 4.38 | O=C(O)CCSC(CC(=O)c1ccccc1)c1ccccc1 (stereo not given) | – | – | inactive | 4.64 | – |
| 4.57 | 4.39 | Cc1ccc(SC(CC(=O)c2cccc(Cl)c2)c2ccc(C)cc2)cc1 (stereo not given) | inactive | – | – | – | – |
| – | 4.36 | O=C(CC(Sc1ccc([N+](=O)[O-])cc1)c1ccccc1)c1ccccc1 (stereo not given) | – | – | inactive | 4.64 | – |
| – | – | O=C(CC(Sc1ccc(Cl)cc1)c1ccccc1)c1ccccc1 (stereo not given) | inactive | inactive | inactive | – | – |
| 4.60 | 4.44 | COc1ccc(C(CC(=O)c2ccccc2)Sc2ccc(Cl)cc2)cc1 (stereo not given) | – | – | – | 4.66 | – |
| 4.60 | 4.54 | O=C(CC(Sc1ccc(Cl)cc1)c1ccccc1)c1ccc([N+](=O)[O-])cc1 (stereo not given) | – | – | – | 4.68 | – |
| – | 4.36 | COc1ccc(C(CC(=O)c2ccccc2)SCCC(=O)O)cc1 (stereo not given) | – | – | inactive | 4.62 | – |
| – | – | COc1ccc(C(=O)CC(Sc2ccc(Cl)cc2)c2ccccc2)cc1 (stereo not given) | – | inactive | inactive | 4.66 | – |
| 4.60 | 4.42 | O=C(CC(Sc1ccccc1)c1ccccc1)c1cccc([N+](=O)[O-])c1 (stereo not given) | – | – | – | 4.68 | – |
| 4.55 | 4.51 | O=C(CC(Sc1ccc(Cl)cc1)c1ccccc1)c1ccc(Cl)cc1 (stereo not given) | – | – | – | 4.62 | – |
